Screening results as filed in PubChem.
CHRM4 agonist: human M4 muscarinic receptor agonists, primary screen, CHO-K1 cells, Fluo-8 calcium fluorescence; CHO-K1 hM4/Gqi5; vehicle 0%, full acetylcholine response 100%; AID 624127, 2012; actives 0.14% (n = 360,000); Muscarinic acetylcholine receptor M4 (Homo sapiens), P08173; activation, % at 3 µM;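 active means activation above the run mean over all test wells plus 3 SD, cut at about 32% in these data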;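 further: peak over basal fluorescence ratio per well then scaled between controls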
M4 antag: human M4 muscarinic receptor antagonists, primary screen, CHO cells, Fluo-8 calcium fluorescence; AID 624125, 2012; CHO-hM4 cells, ACh EC80; actives 0.73% (n = 360,000); inhibition, % at 3 µM; Muscarinic acetylcholine receptor M4 (Homo sapiens), P08173;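 active means inhibition above its plate's cutoff, the mean inhibition of sample wells plus 3 SD, cut at about 27% in these data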
CHRM5 PAM: human M5 muscarinic receptor positive allosteric modulators, primary screen, CHO-K1 cells, Fluo-8 calcium fluorescence. CHO-K1 hM5, ACh EC20 PAM; 0% = ACh EC20, 100% = ACh EC100. Muscarinic acetylcholine receptor M5 (Homo sapiens), P08912. activation, % at 3 µM. actives 0.3% (n = 360,000);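 active means activation above the run cutoff, the mean activation of all test compounds plus 3 SD, cut at about 18% in these data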
Target sequence (P08912 whole entry, looked up): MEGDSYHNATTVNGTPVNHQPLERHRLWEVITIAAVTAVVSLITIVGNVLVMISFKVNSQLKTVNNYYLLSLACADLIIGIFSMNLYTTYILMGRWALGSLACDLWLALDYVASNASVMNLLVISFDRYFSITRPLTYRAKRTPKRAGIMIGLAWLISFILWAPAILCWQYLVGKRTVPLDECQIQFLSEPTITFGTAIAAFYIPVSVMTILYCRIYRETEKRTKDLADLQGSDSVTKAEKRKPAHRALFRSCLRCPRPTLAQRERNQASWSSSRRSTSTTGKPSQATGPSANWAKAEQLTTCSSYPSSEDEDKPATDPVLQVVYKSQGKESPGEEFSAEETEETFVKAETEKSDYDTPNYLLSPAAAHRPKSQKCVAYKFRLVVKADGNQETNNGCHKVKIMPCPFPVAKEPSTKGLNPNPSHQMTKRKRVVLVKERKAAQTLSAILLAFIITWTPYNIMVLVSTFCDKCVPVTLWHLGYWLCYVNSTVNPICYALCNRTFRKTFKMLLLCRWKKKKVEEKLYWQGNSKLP
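Probe or stimulus: acetylcholine, EC20 level; Assay system: human M5 receptor in CHO-K1 cells; Schedule: compound preincubation 140 s before EC20 acetylcholine addition; Technique: intracellular calcium via Fluo-8 fluorescence; Dosing: single-point, 3 µM nominal; Read-out basis: percent activation from peak-over-basal fluorescence ratio, scaled EC20-to-EC100 acetylcholine; Repeats: one well per compound, no replicates.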
CHRM5 antagonist: human M5 muscarinic receptor antagonists, primary screen, CHO cells, Fluo-8 calcium fluorescence; Muscarinic acetylcholine receptor M5 (Homo sapiens), P08912; CHO-hM5 cells, ACh EC80; inhibition, % at 3 µM; actives 0.59% (n = 360,000); AID 624040, 2012;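 active means inhibition above a per-plate cutoff, the mean of that plate's test compounds plus 3 SD, cut at about 27% in these data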
CHRM4 PAM: human M4 muscarinic receptor positive allosteric modulators, primary screen, CHO-K1 cells, Fluo-8 calcium fluorescence; AID 624126, 2012; activation, % at 3 µM; actives 0.4% (n = 360,000); CHO-K1 hM4/Gqi5, ACh EC20; 0% = ACh EC20, 100% = maximal ACh; Muscarinic acetylcholine receptor M4 (Homo sapiens), P08173;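 active means activation above its plate's cutoff, the mean activation of sample wells plus 3 SD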
M5 ag: human M5 muscarinic receptor agonists, primary screen, CHO-K1 cells, Fluo-8 calcium fluorescence; CHO-K1 hM5 cells; 0% DMSO wells, 100% maximal acetylcholine response; activation, % at 3 µM; actives 0.19% (n = 360,000);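 active means activation above the run's mean over test compounds plus 3 SD, cut at about 23% in these data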;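 further: signal is peak over basal fluorescence ratio across the kinetic read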
Numbers stand for hits; . = inactive. An excerpt weighted towards active compounds, which were near 1.8% of everything screened.

SMILES | CHRM4 agonist | M4 antag | CHRM5 PAM | CHRM5 antagonist | CHRM4 PAM | M5 ag
O=[N+]([O-])c1ccc2c(c1)C(O)n1nc(-c3ccc(Cl)cc3Cl)nc1S2 (configuration not stated) | . | . | 25.1 | . | . | .
Cc1cc(-n2cccn2)ccc1CN1CCN(C2CCCC2)C(CCO)C1 (configuration not stated) | . | 99 | . | 54 | . | .
COc1ccc(-c2c(-c3ccc(O)cc3O)n[nH]c2C(F)(F)F)cc1 | . | . | . | . | . | .
O=C(Nc1cccc(NC(=O)c2ccccc2Cl)c1)c1ccco1 | . | . | . | . | . | .
CCCOc1cc(N(CC)CC)ccc1/C=C(/C#N)c1nc2ccc(C)cc2[nH]1 | . | 45.4 | . | 55.5 | . | 39.0
Cc1ccc(N/N=C2\CS(=O)(=O)N(C)c3ccsc32)cc1 | . | . | . | . | . | .
O=C1c2cc(O)c(O)cc2OC(c2ccc(O)c(O)c2)C1O (configuration not stated) | . | . | . | . | . | .
COc1ccc(NC2CCCN(C(=O)c3ccc(OC)cc3OC)C2)cc1 (configuration not stated) | . | 31.5 | . | . | . | .
CC(C)C12CN3CC(C(C)C)(CN(C1)C3c1ccccc1)C2O (configuration not stated) | . | . | . | . | 32 | .
Cc1ccc(NC(=O)CSc2nnc(NC(=O)c3ccco3)s2)cc1 | . | . | . | . | . | .
COc1ccc(F)cc1S(=O)(=O)n1nnc2ccccc21 | . | . | . | . | 21.6 | .
CC(C)CC(=O)Nc1nc2ccc(S(=O)(=O)N3CCOCC3)cc2s1 | . | . | 19 | . | . | .
O=C(NC1CCCCC1)C(CCc1ccccc1)N1CCc2ccccc2C1 (configuration not stated) | . | . | . | . | . | .
Cc1nnsc1C(=O)NC1CCCc2c1cnn2-c1ccccc1F (configuration not stated) | . | . | . | . | . | .
Cc1sc2nc(C3CC3)nc(N3CCN(C(=O)c4ccccc4F)CC3)c2c1C | . | . | . | . | . | .
CC(C)(C)c1ccc(-n2nc(C#N)c(Cl)cc2=O)cc1 | . | 54 | . | 33 | . | .
CCSc1nnc(NC(=O)CSc2nnc(C)c(=O)n2N)s1 | . | . | . | . | . | .
COc1ccccc1C(=O)Nc1nc(-c2ccc(S(=O)(=O)N3CCOCC3)cc2)cs1 | . | 36 | . | 30 | . | .
Cc1cccc(OCC(=O)Nc2ccc(N3CCN(C(=O)c4ccco4)CC3)cc2)c1 | . | . | . | 27 | . | .
O=c1[nH]ccc2c(O)cccc12 | . | . | . | . | . | 32.4
Cc1ccsc1C(=O)NNC(=O)CCN1CCN(c2ccccc2)CC1 | . | . | . | . | 22.9 | .
Cc1ccccc1C(=O)N(C)[C@H]1C[C@H]2c3[nH]c4ccccc4c3CCN2C[C@H]1[C@H](C)O | . | . | . | . | . | .
COc1ccc(C(CNC(=O)c2cccc(S(=O)(=O)NCc3ccccc3)c2)N2CCOCC2)cc1 (configuration not stated) | . | . | . | . | . | .
CCOc1ncccc1C(=O)N1CCN(S(=O)(=O)c2ccc3c(c2)OCCO3)CC1 | . | . | . | . | . | .
CS(=O)(=O)N1CCCCC1c1cc(C(=O)Nc2cccc3c2CCCC3)no1 (configuration not stated) | . | . | . | . | . | .
O=C(NNC1=NCCC1)C1CC1 | . | . | . | . | . | .
Oc1ccc(C[C@H]2CNC(=S)N2CC2CCCN2C[C@H](Cc2ccc(O)cc2)N2C[C@H](Cc3ccc(O)cc3)N(CC3CCCCC3)C2=S)cc1 (some centres not stated) | . | . | . | . | . | .
OC(COc1ccccc1)CN1CCN(C(c2ccccc2)c2ccccc2)CC1 (configuration not stated) | . | . | . | . | . | .
O=C(Nc1ccc(F)cc1)C(c1ccncc1)N1CCN(CC(=O)N2CCCC2)CC1 (configuration not stated) | . | . | . | . | . | .
